Test results as given in ChEMBL document CHEMBL1126988, “Quinolone antibacterials containing the new 7-[3-(1-aminoethyl)-1- pyrrolidinyl] side chain: the effects of the 1-aminoethyl moiety and its stereochemical configurations on potency and in vivo efficacy” (J Med Chem, 1993).
In brackets after ≈: the same amount, converted by molar mass.

How the values were obtained:
Assay type in all cases: functional
[1] = system: Klebsiella pneumoniae; assay: Minimum inhibitory concentration was evaluated in vitro against Klebsiella pneumoniae MGH2
Procedure, shortened: (§1)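 Standard microtitration broth assay against a panel of 10 Gram-positive and Gram-negative organisms. MIC read in µg/mL and averaged over multiple experiments.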

[2] = system: Streptococcus pyogenes; assay: Compounds were evaluated in vivo for antibacterial activity for mouse protection against Streptococcus pyogenes C 203 after oral administration; conditions: for ED50: Streptococcus pyogenes, C 203, po, read-out: PD50
[3] = system: Escherichia coli; assay: Antibacterial activity against Escherichia coli Vogel after oral administration in mouse; conditions: for ED50: Escherichia coli, po, read-out: PD50
[4] = system: Staphylococcus aureus; assay: Minimum inhibitory concentration was evaluated in vitro against Staphylococcus aureus UC 76; procedure, shortened: as §1
[5] = system: Streptococcus pyogenes; assay: Antibacterial activity measured as mouse protection against Streptococcus pyogenes C 203 after subcutaneous administration; conditions: for ED50: Streptococcus pyogenes, C 203, sc, read-out: PD50
[6] = system: Streptococcus pyogenes; assay: Minimum inhibitory concentration was evaluated in vitro against Streptococcus pyogenes C 203; procedure, shortened: as §1
[7] = system: Escherichia coli; assay: Antibacterial activity against Escherichia coli Vogel after subcutaneous administration in mouse; conditions: for ED50: Escherichia coli, sc, read-out: PD50
[8] = system: Enterobacter cloacae; assay: Minimum inhibitory concentration in vitro against Enterobacter cloacae MA 2646
[9] = system: Escherichia coli; assay: Antibacterial activity in vitro against Escherichia coli Vogel; procedure, shortened: as §1
[10] = system: Staphylococcus aureus; assay: Minimum inhibitory concentration was evaluated in vitro against Staphylococcus aureus H 228; procedure, shortened: as §1
[11] = system: Pseudomonas aeruginosa; assay: Minimum inhibitory concentration was evaluated in vitro against Pseudomonas aeruginosa UI-18; procedure, shortened: as §1
[12] = system: Streptococcus pneumoniae; assay: Minimum inhibitory concentration was evaluated in vitro against Streptococcus pneumoniae SV-1; procedure, shortened: as §1
[13] = system: Enterococcus faecalis; assay: Minimum inhibitory concentration was evaluated in vitro against Enterococcus faecalis MGH-2; procedure, shortened: as §1
[14] = system: Providencia rettgeri; assay: Minimum inhibitory concentration was evaluated in vitro against Providencia rettgeri M1771; procedure, shortened: as §1
[15] = Klebsiella pneumoniae, read-out: MIC
[16] = Staphylococcus aureus, read-out: MIC
[17] = Streptococcus pyogenes, read-out: MIC
[18] = Enterobacter cloacae, read-out: MIC
[19] = Escherichia coli, read-out: MIC
[20] = Pseudomonas aeruginosa, read-out: MIC
[21] = Streptococcus pneumoniae, read-out: MIC
[22] = Enterococcus faecalis, read-out: MIC
[23] = Providencia rettgeri, read-out: MIC

| SMILES | MIC [1, 15] | ED50 [2] | ED50 [3] | MIC [4, 16] | ED50 [5] | MIC [6, 17] | ED50 [7] | MIC [8, 18] | MIC [9, 19] | MIC [10, 16] | MIC [11, 20] | MIC [12, 21] | MIC [13, 22] | MIC [14, 23] | also measured |
| --- | --- | --- | --- | --- | --- | --- | --- | --- | --- | --- | --- | --- | --- | --- | --- |
| NCC1CCN(c2c(F)cc3c(=O)c(C(=O)O)cn(C4CC4)c3c2F)C1 (centres undefined) | 0.05 µg/mL (≈ 0.138 µM) | 4 mg/kg | 6 mg/kg | 0.003 µg/mL (≈ 0.00826 µM) | 0.4 mg/kg | 0.003 µg/mL (≈ 0.00826 µM) | 1 mg/kg | 0.013 µg/mL (≈ 0.0358 µM) | 0.025 µg/mL (≈ 0.0688 µM) | 0.013 µg/mL (≈ 0.0358 µM) | 0.2 µg/mL (≈ 0.55 µM) | 0.006 µg/mL (≈ 0.0165 µM) | 0.013 µg/mL (≈ 0.0358 µM) | 0.1 µg/mL (≈ 0.275 µM) | – |
| NC1CCN(c2c(F)cc3c(=O)c(C(=O)O)cn(C4CC4)c3c2F)C1 (centres undefined) | – | 8 mg/kg | 1 mg/kg | – | 2 mg/kg | – | – | 0.025 µg/mL (≈ 0.0716 µM) | – | – | 0.1 µg/mL (≈ 0.286 µM) | – | 0.05 µg/mL (≈ 0.143 µM) | 0.05 µg/mL (≈ 0.143 µM) | – |
| CCNCC1CCN(c2nc3c(cc2F)c(=O)c(C(=O)O)cn3-c2ccc(F)cc2F)C1 (centres undefined) | 0.4 µg/mL (≈ 0.896 µM) | 8 mg/kg | 6 mg/kg | 0.025 µg/mL (≈ 0.056 µM) | 3 mg/kg | 0.1 µg/mL (≈ 0.224 µM) | 4 mg/kg | 0.2 µg/mL (≈ 0.448 µM) | 0.2 µg/mL (≈ 0.448 µM) | 0.1 µg/mL (≈ 0.224 µM) | 1.6 µg/mL (≈ 3.58 µM) | 0.1 µg/mL (≈ 0.224 µM) | 0.2 µg/mL (≈ 0.448 µM) | 0.8 µg/mL (≈ 1.79 µM) | – |
| CCNCC1CCN(c2c(F)cc3c(=O)c(C(=O)O)cn(C4CC4)c3c2C(F)(F)F)C1 (centres undefined) | – | 2 mg/kg | 5 mg/kg | 0.025 µg/mL (≈ 0.0566 µM) | 1 mg/kg | – | 2 mg/kg | – | – | – | – | – | – | – | – |
| CCN[C@H](C)[C@H]1CCN(c2cc3c(cc2F)c(=O)c(C(=O)O)cn3C2CC2)C1 (mixture of isomers; form 2) | 0.4 µg/mL | 8 mg/kg | 13 mg/kg | – | 1 mg/kg | – | 2 mg/kg | 0.2 µg/mL | 0.2 µg/mL | – | 6.3 µg/mL | – | – | 0.8 µg/mL | MIC [4]: 0.025 µg/mL; MIC [6]: 0.05 µg/mL; MIC [10]: 0.1 µg/mL; MIC [12]: 0.05 µg/mL; MIC [13]: 0.1 µg/mL |
| NCC1CCN(c2c(F)c(N)c3c(=O)c(C(=O)O)cn(C4CC4)c3c2F)C1 (centres undefined) | 0.025 µg/mL (≈ 0.0661 µM) | 11 mg/kg | 12 mg/kg | 0.003 µg/mL (≈ 0.00793 µM) | 0.6 mg/kg | 0.003 µg/mL (≈ 0.00793 µM) | 1 mg/kg | 0.025 µg/mL (≈ 0.0661 µM) | 0.013 µg/mL (≈ 0.0344 µM) | 0.006 µg/mL (≈ 0.0159 µM) | 0.1 µg/mL (≈ 0.264 µM) | 0.003 µg/mL (≈ 0.00793 µM) | 0.013 µg/mL (≈ 0.0344 µM) | 0.05 µg/mL (≈ 0.132 µM) | – |
| CCN[C@@H](C)[C@@H]1CCN(c2nc3c(cc2F)c(=O)c(C(=O)O)cn3C2CC2)C1 | – | – | – | – | – | – | – | – | – | – | – | – | – | – | MIC [1]: 0.4 µg/mL (≈ 1.03 µM); PD50 [2]: 15 mg/kg; PD50 [3]: 3 mg/kg; MIC [4]: 0.1 µg/mL (≈ 0.257 µM); PD50 [5]: 9 mg/kg; MIC [6]: 0.4 µg/mL (≈ 1.03 µM); PD50 [7]: 1 mg/kg; MIC [8]: 0.2 µg/mL (≈ 0.515 µM); MIC [9]: 0.2 µg/mL (≈ 0.515 µM); MIC [10]: 0.2 µg/mL (≈ 0.515 µM); MIC [11]: 3.1 µg/mL (≈ 7.98 µM); MIC [12]: 0.1 µg/mL (≈ 0.257 µM); MIC [13]: 0.2 µg/mL (≈ 0.515 µM); MIC [14]: 1.6 µg/mL (≈ 4.12 µM) |
| CCNCC1CCN(c2c(F)c(N)c3c(=O)c(C(=O)O)cn(C4CC4)c3c2F)C1 (centres undefined) | 0.05 µg/mL (≈ 0.123 µM) | 5 mg/kg | 16 mg/kg | 0.003 µg/mL (≈ 0.00738 µM) | 3 mg/kg | 0.013 µg/mL (≈ 0.032 µM) | 2 mg/kg | 0.05 µg/mL (≈ 0.123 µM) | 0.05 µg/mL (≈ 0.123 µM) | 0.013 µg/mL (≈ 0.032 µM) | 0.2 µg/mL (≈ 0.492 µM) | 0.003 µg/mL (≈ 0.00738 µM) | 0.025 µg/mL (≈ 0.0615 µM) | 0.1 µg/mL (≈ 0.246 µM) | – |
| CN[C@@H](C)[C@H]1CCN(c2nc3c(cc2F)c(=O)c(C(=O)O)cn3C2CC2)C1 | 0.4 µg/mL (≈ 1.07 µM) | 23 mg/kg | – | 0.2 µg/mL (≈ 0.534 µM) | 15 mg/kg | 0.4 µg/mL (≈ 1.07 µM) | – | 0.4 µg/mL (≈ 1.07 µM) | 0.2 µg/mL (≈ 0.534 µM) | 0.8 µg/mL (≈ 2.14 µM) | 3.1 µg/mL (≈ 8.28 µM) | 0.4 µg/mL (≈ 1.07 µM) | 0.8 µg/mL (≈ 2.14 µM) | 0.8 µg/mL (≈ 2.14 µM) | – |
| CCN[C@H](C)[C@@H]1CCN(c2c(F)cc3c(=O)c(C(=O)O)cn(C4CC4)c3c2C(F)(F)F)C1 | 1.6 µg/mL (≈ 3.51 µM) | 2 mg/kg | – | 0.05 µg/mL (≈ 0.11 µM) | 0.8 mg/kg | 0.1 µg/mL (≈ 0.22 µM) | – | 1.6 µg/mL (≈ 3.51 µM) | 0.8 µg/mL (≈ 1.76 µM) | 0.05 µg/mL (≈ 0.11 µM) | 6.3 µg/mL (≈ 13.8 µM) | 0.05 µg/mL (≈ 0.11 µM) | 0.1 µg/mL (≈ 0.22 µM) | 3.1 µg/mL (≈ 6.81 µM) | – |
| CN[C@H](C)[C@@H]1CCN(c2c(F)cc3c(=O)c(C(=O)O)cn(C4CC4)c3c2C(F)(F)F)C1 | 1.6 µg/mL (≈ 3.62 µM) | 3 mg/kg | – | 0.025 µg/mL (≈ 0.0566 µM) | 2 mg/kg | 0.05 µg/mL (≈ 0.113 µM) | – | 0.4 µg/mL (≈ 0.906 µM) | 0.2 µg/mL (≈ 0.453 µM) | 0.05 µg/mL (≈ 0.113 µM) | 6.3 µg/mL (≈ 14.3 µM) | 0.05 µg/mL (≈ 0.113 µM) | 0.1 µg/mL (≈ 0.227 µM) | 3.1 µg/mL (≈ 7.02 µM) | – |
| CC(N)C1CCN(c2c(F)cc3c(=O)c(C(=O)O)cn(C4CC4)c3c2C(F)(F)F)C1 (stereo in doubt; 36F-R,R) | – | – | – | – | – | – | – | 0.4 µg/mL (≈ 0.936 µM) | – | – | – | – | – | 0.8 µg/mL (≈ 1.87 µM) | MIC [1]: 0.8 µg/mL (≈ 1.87 µM); PD50 [2]: 3 mg/kg; MIC [4]: 0.025 µg/mL (≈ 0.0585 µM); PD50 [5]: 2 mg/kg; MIC [6]: 0.1 µg/mL (≈ 0.234 µM); MIC [9]: 0.8 µg/mL (≈ 1.87 µM); MIC [10]: 0.1 µg/mL (≈ 0.234 µM); MIC [11]: 6.3 µg/mL (≈ 14.7 µM); MIC [12]: 0.1 µg/mL (≈ 0.234 µM); MIC [13]: 0.2 µg/mL (≈ 0.468 µM) |
